We go through eleven compounds from ChEMBL document CHEMBL1772954, “Antifungal, cytotoxic and SAR studies of a series of N-alkyl, N-aryl and N-alkylphenyl-1,4-pyrrolediones and related compounds” (Bioorg Med Chem, 2011).

Common to all, as to type: functional
Assay [1] has as its system Candida tropicalis. Description: Antifungal activity against Candida tropicalis C 131 2000. In outline: (§1)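 CLSI M27-A3 broth microdilution in RPMI-1640 buffered to pH 7.0 with MOPS. Inoculum 1-5 × 10^3 CFU/mL. Compound twofold dilutions from 250 to 0.24 µg/ml, final DMSO <1%. Incubated at 35 °C in a moist, dark chamber and read at 48 h. MIC is the lowest concentration giving total growth inhibition. For MFC, 5 µL from clear wells was plated in duplicate on SDA; MFC is the lowest concentration with no growth.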

For assay [2], the system named is Candida albicans. Briefly: Antifungal activity against Candida albicans ATCC 10213. A digest of the protocol: as §1
In assay [3] the test system is Cryptococcus neoformans. Briefly: Antifungal activity against Cryptococcus neoformans ATCC 32264. In outline:
as §1

Assay [4] relates to Aspergillus niger. Description: Antifungal activity against Aspergillus niger ATCC 9029. A digest of the protocol: (§2)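 Broth microdilution per CLSI M38-A2 in RPMI-1640 with MOPS at pH 7.0. Inoculum 1-5 × 10^3 CFU/mL, with twofold compound dilutions spanning 250-0.24 µg/ml (final DMSO <1%). Plates incubated at 35 °C, moist and dark, and read when the control fungus had grown. MIC is total growth inhibition. MFC comes from subculturing clear wells in duplicate onto SDA.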

The subject of assay [5] is Aspergillus fumigatus. Briefly: Antifungal activity against Aspergillus fumigatus ATCC 26934. A digest of the protocol:
as §2

In assay [6] the test system is Saccharomyces cerevisiae. Briefly: Antifungal activity against Saccharomyces cerevisiae ATCC 9763. A digest of the protocol:
as §1

Assay [7] has as its system Trichophyton rubrum. Description: Antifungal activity against Trichophyton rubrum C 113 2000. In outline: (§3)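 Dermatophytes tested by CLSI M38-A2 microdilution in MOPS-buffered RPMI-1640 at pH 7.0. Inoculum 1-5 × 10^3 CFU/mL; compounds 250 to 0.24 µg/ml in twofold steps, final DMSO <1%. Incubated at 28 °C in a moist, dark chamber and read according to control growth. MIC is the lowest concentration with complete inhibition. MFC is the lowest concentration with no growth after duplicate subculture on SDA.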

Assay [8] deals with Nannizzia gypsea. Description: Antifungal activity against Microsporum gypseum C 115 2000. In outline:
as §3

In assay [9] the test system is Aspergillus flavus. Briefly: Antifungal activity against Aspergillus flavus ATCC 9170. In outline: as §2
Assay [10] deals with Trichophyton mentagrophytes. Description: Antifungal activity against Trichophyton mentagrophytes ATCC 9972. In outline:
as §3

Each structure is given as a SMILES string. ≈ marks a conversion by molar mass, not a printed value.

Broadly, the MFC is the smallest concentration meeting the test's criterion for killing the fungus. Low readings indicate greater fungicidal potency, high ones weaker fungicidal potency. By MIC is commonly meant the lowest concentration found to suppress growth. For the compound `O=C1CCC(=O)N1CCCc1ccccc1`, the MFC in assay [1], in [2], in assay [3], in assay [4], in assay [5] and in assay [6] was over 250 µg/mL throughout. The MFC in assay [7], in [8], in [9] and in assay [10] was over 250 µg/mL in each case. Further, the MIC in [1], in assay [2], in [3], in assay [4], in assay [5] and in assay [6] was over 250 µg/mL in each case. Also, the MIC in [7], in [8], in assay [9] and in [10] was over 250 µg/mL each time.
As to `O=C1CCC(=O)N1CCCCc1ccccc1`, the MFC in [1], in assay [2], in assay [3], in [4], in assay [5] and in assay [6] was over 250 µg/mL each time. Besides, the MFC in [7], in [8], in assay [9] and in assay [10] was over 250 µg/mL each time. In addition, the MIC in [1], in [2], in assay [3], in [4], in assay [5] and in assay [6] was over 250 µg/mL in each case. For the same compound, the MIC in [7], in assay [8], in [9] and in [10] was over 250 µg/mL each time.
As to `O=C1C=CC(O)N1c1ccccc1` (stereo not given), the MFC in assay [1], in [2], in [3], in [4], in assay [5] and in assay [6] was over 250 µg/mL in each case. Also, the MFC in assay [7], in assay [8], in assay [9] and in assay [10] was over 250 µg/mL throughout. The MIC was over 250 µg/mL in [1]; over 250 µg/mL in assay [2]; 250 µg/mL (≈ 1430 µM) in assay [3]; over 250 µg/mL in assay [4]; over 250 µg/mL in assay [5]; over 250 µg/mL in [6]. Moreover, the MIC in [7], in assay [8], in assay [9] and in assay [10] was over 250 µg/mL throughout.
Consider `O=C1C=CC(O)N1Cc1ccccc1` (stereo not given), for which the MFC in assay [1], in [2], in assay [3], in assay [4], in assay [5] and in assay [6] was over 250 µg/mL throughout. Also, the MFC in [7], in assay [8], in assay [9] and in assay [10] was over 250 µg/mL each time. In addition, the MIC was over 250 µg/mL in assay [1]; over 250 µg/mL in assay [2]; 250 µg/mL (≈ 1320 µM) in assay [3]; over 250 µg/mL in [4]; over 250 µg/mL in assay [5]; over 250 µg/mL in assay [6]. Further, the MIC in [7], in assay [8], in assay [9] and in assay [10] was over 250 µg/mL throughout.
As to `O=C1C=CC(O)N1CCc1ccccc1` (stereo not given), the minimum fungicidal concentration (MFC) in [1] is over 250 µg/mL; in assay [2], 125 µg/mL (≈ 615 µM); in assay [3], over 250 µg/mL; in [4] it was over 250 µg/mL; in assay [5], over 250 µg/mL; in [6], over 250 µg/mL. Further, the MFC in assay [7] is 125 µg/mL (≈ 615 µM); in assay [8], 125 µg/mL (≈ 615 µM); in assay [9], over 250 µg/mL; in [10], 62.5 µg/mL (≈ 308 µM). In addition, the MIC in assay [1] was 250 µg/mL (≈ 1230 µM); in [2] it was 62.5 µg/mL (≈ 308 µM); in assay [3] it was 62.5 µg/mL (≈ 308 µM); in [4] it was over 250 µg/mL; in assay [5], over 250 µg/mL; in [6], 250 µg/mL (≈ 1230 µM). For the same compound, the MIC is 62.5 µg/mL (≈ 308 µM) in assay [7], 62.5 µg/mL (≈ 308 µM) in assay [8], over 250 µg/mL in assay [9] and 31.2 µg/mL (≈ 154 µM) in assay [10].
Turning to `O=C1C=CC(O)N1CCCc1ccccc1` (stereo not given), the MFC is 250 µg/mL (≈ 1150 µM) in assay [1]; over 250 µg/mL in assay [2]; over 250 µg/mL in assay [3]; over 250 µg/mL in [4]; 250 µg/mL (≈ 1150 µM) in assay [5]; 125 µg/mL (≈ 575 µM) in assay [6]. Besides, the MFC was 250 µg/mL (≈ 1150 µM) in assay [7], 125 µg/mL (≈ 575 µM) in assay [8], over 250 µg/mL in assay [9] and 62.5 µg/mL (≈ 288 µM) in [10]. The MIC in [1] is 125 µg/mL (≈ 575 µM); in assay [2], 62.5 µg/mL (≈ 288 µM); in assay [3] it was 62.5 µg/mL (≈ 288 µM); in assay [4], over 250 µg/mL; in assay [5], 125 µg/mL (≈ 575 µM); in [6], 62.5 µg/mL (≈ 288 µM). Further, the MIC in assay [7] worked out at 62.5 µg/mL (≈ 288 µM); in assay [8] it was 62.5 µg/mL (≈ 288 µM); in assay [9], 250 µg/mL (≈ 1150 µM); in assay [10], 31.2 µg/mL (≈ 144 µM).
For the compound `O=C1C=CC(O)N1CCCCc1ccccc1` (stereo not given), the MFC in [1], in [2], in assay [3], in [4], in assay [5] and in [6] was over 250 µg/mL throughout. Further, the MFC is 250 µg/mL (≈ 1080 µM) in assay [7], 250 µg/mL (≈ 1080 µM) in assay [8], over 250 µg/mL in assay [9] and 125 µg/mL (≈ 540 µM) in [10]. Further, the MIC in assay [1] is over 250 µg/mL; in [2], over 250 µg/mL; in assay [3] it was 250 µg/mL (≈ 1080 µM); in assay [4] it was over 250 µg/mL; in assay [5], over 250 µg/mL; in assay [6], over 250 µg/mL. The MIC is 62.5 µg/mL (≈ 270 µM) in assay [7], 125 µg/mL (≈ 540 µM) in [8], over 250 µg/mL in assay [9] and 62.5 µg/mL (≈ 270 µM) in [10].
Regarding `CC1=CC(=O)N(c2ccccc2)C1O` (stereo not given), the MFC in assay [1], in assay [2], in [3], in assay [4], in assay [5] and in [6] was over 250 µg/mL throughout. Also, the MFC in assay [7], in assay [8], in assay [9] and in assay [10] was over 250 µg/mL throughout. In addition, the MIC in assay [1] was over 250 µg/mL; in assay [2], over 250 µg/mL; in [3] it was 250 µg/mL (≈ 1320 µM); in assay [4], over 250 µg/mL; in assay [5], over 250 µg/mL; in [6] it was over 250 µg/mL. The minimal inhibitory concentration (MIC) in [7], in [8], in assay [9] and in assay [10] was over 250 µg/mL in each case.
For the compound `CC1=CC(=O)N(Cc2ccccc2)C1O` (stereo not given), the MFC in assay [1], in assay [2], in assay [3], in [4], in assay [5] and in [6] was over 250 µg/mL in each case. In addition, the MFC in [7], in [8], in [9] and in assay [10] was over 250 µg/mL in each case. For the same compound, the MIC in assay [1], in [2], in assay [3], in assay [4], in assay [5] and in assay [6] was over 250 µg/mL in each case. Besides, the MIC in assay [7], in [8], in assay [9] and in assay [10] was over 250 µg/mL in each case.
On to `CC1=CC(=O)N(CCc2ccccc2)C1O` (stereo not given), for which the MFC in assay [1], in assay [2], in [3], in assay [4], in assay [5] and in assay [6] was over 250 µg/mL in each case. In addition, the MFC in assay [7], in assay [8], in assay [9] and in assay [10] was over 250 µg/mL throughout. For the same compound, the MIC in [1], in [2], in assay [3], in [4], in [5] and in assay [6] was over 250 µg/mL in each case. The MIC in assay [7], in [8], in [9] and in assay [10] was over 250 µg/mL in each case.
For the compound `CC1=CC(=O)N(CCCc2ccccc2)C1O` (stereo not given), the MFC in assay [1], in [2], in [3], in assay [4], in assay [5] and in assay [6] was over 250 µg/mL throughout. Besides, the MFC in assay [7], in [8], in assay [9] and in assay [10] was over 250 µg/mL throughout. Moreover, the MIC in assay [1] was over 250 µg/mL; in assay [2], over 250 µg/mL; in [3], 250 µg/mL (≈ 1080 µM); in assay [4] it was over 250 µg/mL; in assay [5], over 250 µg/mL; in assay [6], over 250 µg/mL. Further, the MIC is 250 µg/mL (≈ 1080 µM) in assay [7], 250 µg/mL (≈ 1080 µM) in assay [8], over 250 µg/mL in assay [9] and 250 µg/mL (≈ 1080 µM) in [10].
